Source: ChEMBL document CHEMBL4184148 (Bioorg Med Chem Lett, 2017)

Legend:
[1] = molecular target: Cyclin-dependent kinase 14 (Homo sapiens) (UniProt O94921); test: Binding affinity to wild-type human full length PFTK1 (M1 to H451 residues) expressed in Escherichia coli BL21 at 1 uM by Kinomescan method relative to control
Summary of the method: (§1)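 Kinome-wide competition binding panel run by an outside provider, with each compound tested at a single concentration. Activity is read against the kinase panel.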

[2] = molecular target: Homeodomain-interacting protein kinase 1 (Homo sapiens) (UniProt Q86Z02); test: Binding affinity to wild-type human partial length HIPK1 (M146 to I555 residues) expressed in HEK293 cells at 1 uM by Kinomescan method relative to control; type: cell-based
[3] = molecular target: Phosphorylase b kinase gamma catalytic chain, skeletal muscle/heart isoform (Homo sapiens) (UniProt Q16816); test: Binding affinity to wild-type human full length PHKG1 (M1 to Y387 residues) expressed in Escherichia coli BL21 at 1 uM by Kinomescan method relative to control; summary of the method: as §1
[4] = test system: Proto-oncogene tyrosine-protein kinase receptor Ret (Homo sapiens), P07949 [V804M]; test: Binding affinity to human partial length RET V804M mutant (E713 to D1014 residues) expressed in Escherichia coli BL21 at 1 uM by Kinomescan method relative to control
[5] = molecular target: Serine/threonine-protein kinase N2 (Homo sapiens) (UniProt Q16513); test: Binding affinity to wild-type human partial length PKN2 (E634 to C984 residues) expressed in Escherichia coli BL21 at 1 uM by Kinomescan method relative to control
[6] = molecular target: Casein kinase I isoform gamma-2 (Homo sapiens) (UniProt P78368); test: Binding affinity to wild-type human full length CSNK1G2 (M1 to K415 residues) expressed in Escherichia coli BL21 at 1 uM by Kinomescan method relative to control
Summary of the method: (§2)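 Run as one kinome-wide competition binding panel with each compound at a single fixed concentration. Results were plotted as a kinome-wide selectivity map.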

[7] = molecular target: Serine/threonine-protein kinase PAK 4 (Homo sapiens) (UniProt O96013); test: Binding affinity to wild-type human partial length PAK4 (Q144 to R438 residues) expressed in Escherichia coli BL21 at 1 uM by Kinomescan method relative to control
[8] = molecular target: Mitogen-activated protein kinase 8 (Homo sapiens) (UniProt P45983); test: Binding affinity to wild-type human full length JNK1 (M1 to Q384 residues) expressed in HEK293 cells at 1 uM by Kinomescan method relative to control; type: cell-based; summary of the method: as §2
[9] = molecular target: Misshapen-like kinase 1 (Homo sapiens) (UniProt Q8N4C8); test: Binding affinity to wild-type human partial length MINK (M1 to K312 residues) expressed in HEK293 cells at 1 uM by Kinomescan method relative to control; type: cell-based
Misshapen-like kinase 1 (Homo sapiens), sequence (Q8N4C8 whole entry, looked up, the tested form may be a part): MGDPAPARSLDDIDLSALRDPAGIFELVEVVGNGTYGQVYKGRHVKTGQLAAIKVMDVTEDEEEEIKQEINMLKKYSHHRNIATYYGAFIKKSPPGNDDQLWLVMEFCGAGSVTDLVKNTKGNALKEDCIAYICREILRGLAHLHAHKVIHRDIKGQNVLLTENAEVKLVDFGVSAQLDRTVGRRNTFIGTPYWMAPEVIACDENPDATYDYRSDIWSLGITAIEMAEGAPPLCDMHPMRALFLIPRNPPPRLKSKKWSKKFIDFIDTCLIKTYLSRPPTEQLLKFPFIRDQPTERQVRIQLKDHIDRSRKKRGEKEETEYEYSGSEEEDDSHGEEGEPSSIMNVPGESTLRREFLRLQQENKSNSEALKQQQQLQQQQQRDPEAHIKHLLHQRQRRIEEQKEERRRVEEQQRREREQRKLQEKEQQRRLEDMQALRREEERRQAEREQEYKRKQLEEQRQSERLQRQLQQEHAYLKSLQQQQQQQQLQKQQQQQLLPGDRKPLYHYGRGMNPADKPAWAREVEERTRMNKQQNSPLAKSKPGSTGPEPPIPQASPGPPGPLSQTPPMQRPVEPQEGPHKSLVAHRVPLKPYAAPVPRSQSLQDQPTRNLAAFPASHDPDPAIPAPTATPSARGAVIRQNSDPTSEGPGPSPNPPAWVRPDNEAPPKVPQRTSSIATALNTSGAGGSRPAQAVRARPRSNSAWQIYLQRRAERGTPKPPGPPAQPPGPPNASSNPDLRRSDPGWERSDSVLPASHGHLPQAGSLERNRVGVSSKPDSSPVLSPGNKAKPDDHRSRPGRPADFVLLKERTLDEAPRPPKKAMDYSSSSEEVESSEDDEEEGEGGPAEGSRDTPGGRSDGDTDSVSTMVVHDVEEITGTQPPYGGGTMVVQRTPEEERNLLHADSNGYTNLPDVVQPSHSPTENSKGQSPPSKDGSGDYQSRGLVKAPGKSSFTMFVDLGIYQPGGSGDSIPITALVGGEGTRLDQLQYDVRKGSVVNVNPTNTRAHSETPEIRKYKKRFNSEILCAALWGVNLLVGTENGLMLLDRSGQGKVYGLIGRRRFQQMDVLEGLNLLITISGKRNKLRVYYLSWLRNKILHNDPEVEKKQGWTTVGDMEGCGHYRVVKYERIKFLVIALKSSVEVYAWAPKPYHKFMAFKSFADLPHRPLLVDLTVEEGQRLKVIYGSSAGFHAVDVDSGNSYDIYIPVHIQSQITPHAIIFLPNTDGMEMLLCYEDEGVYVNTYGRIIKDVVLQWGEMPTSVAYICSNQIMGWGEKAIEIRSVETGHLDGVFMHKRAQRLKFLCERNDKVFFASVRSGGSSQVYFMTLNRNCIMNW

[10] = molecular target: Angiopoietin-1 receptor (Homo sapiens) (UniProt Q02763); test: Binding affinity to wild-type human partial length TIE2 (N804 to T1112 residues) expressed in Escherichia coli BL21 at 1 uM by Kinomescan method relative to control
Angiopoietin-1 receptor (Homo sapiens), sequence (Q02763 whole entry, the tested form may be a part): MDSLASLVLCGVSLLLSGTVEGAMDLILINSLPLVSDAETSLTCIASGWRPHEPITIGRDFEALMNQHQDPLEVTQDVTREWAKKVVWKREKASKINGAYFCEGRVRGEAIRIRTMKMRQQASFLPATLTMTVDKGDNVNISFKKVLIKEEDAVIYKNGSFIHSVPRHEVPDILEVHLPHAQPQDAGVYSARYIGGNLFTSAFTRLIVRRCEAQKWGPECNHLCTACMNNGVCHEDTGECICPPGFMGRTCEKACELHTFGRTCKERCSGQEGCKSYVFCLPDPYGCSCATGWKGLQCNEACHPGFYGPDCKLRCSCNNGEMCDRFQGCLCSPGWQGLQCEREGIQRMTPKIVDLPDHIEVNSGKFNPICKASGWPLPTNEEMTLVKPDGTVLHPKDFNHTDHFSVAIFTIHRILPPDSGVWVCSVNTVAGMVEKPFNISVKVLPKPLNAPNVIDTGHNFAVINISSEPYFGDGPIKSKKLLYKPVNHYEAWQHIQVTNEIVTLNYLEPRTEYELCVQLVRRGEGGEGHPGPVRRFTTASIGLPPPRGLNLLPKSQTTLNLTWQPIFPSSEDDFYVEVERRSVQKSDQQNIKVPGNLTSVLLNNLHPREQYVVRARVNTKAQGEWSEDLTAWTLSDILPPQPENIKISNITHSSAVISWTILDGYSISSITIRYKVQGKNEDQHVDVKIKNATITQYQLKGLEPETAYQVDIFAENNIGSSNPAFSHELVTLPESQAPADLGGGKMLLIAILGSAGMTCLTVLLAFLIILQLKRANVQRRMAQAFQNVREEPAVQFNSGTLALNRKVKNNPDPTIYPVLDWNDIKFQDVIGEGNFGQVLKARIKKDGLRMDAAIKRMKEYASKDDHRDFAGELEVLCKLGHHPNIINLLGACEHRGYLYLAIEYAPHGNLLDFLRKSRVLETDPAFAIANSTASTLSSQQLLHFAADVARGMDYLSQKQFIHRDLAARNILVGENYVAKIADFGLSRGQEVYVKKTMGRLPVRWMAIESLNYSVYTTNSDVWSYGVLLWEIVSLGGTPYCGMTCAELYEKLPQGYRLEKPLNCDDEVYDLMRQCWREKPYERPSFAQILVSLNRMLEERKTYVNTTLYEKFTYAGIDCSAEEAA

[11] = molecular target: Dual specificity testis-specific protein kinase 1 (Homo sapiens) (UniProt Q15569); test: Binding affinity to wild-type human full length TESK1 (R37 to S626 residues) expressed in Escherichia coli BL21 at 1 uM by Kinomescan method relative to control; summary of the method: as §1
[12] = molecular target: Ephrin type-A receptor 7 (Homo sapiens) (UniProt Q15375); test: Binding affinity to wild-type human partial length EPHA7 (Y608 to S912 residues) expressed in Escherichia coli BL21 at 1 uM by Kinomescan method relative to control
[13] = molecular target: Uncharacterized serine/threonine-protein kinase SBK3 (Homo sapiens) (UniProt P0C264); test: Binding affinity to wild-type human partial length SgK110 (L22 to R329 residues) expressed in Escherichia coli BL21 at 1 uM by Kinomescan method relative to control
[14] = test system: Hepatocyte growth factor receptor (Homo sapiens), P08581 [Y1235D]; test: Binding affinity to human partial length MET Y1235D mutant (D1010 to S1367 residues) expressed in Escherichia coli BL21 at 1 uM by Kinomescan method relative to control
[15] = molecular target: Ribosomal protein S6 kinase beta-1 (Homo sapiens) (UniProt P23443); test: Binding affinity to wild-type human partial length S6K1 (M1 to S421 residues) expressed in HEK293 cells at 1 uM by Kinomescan method relative to control; type: cell-based
Ribosomal protein S6 kinase beta-1 (Homo sapiens), sequence (P23443 whole entry, looked up, the tested form may be a part): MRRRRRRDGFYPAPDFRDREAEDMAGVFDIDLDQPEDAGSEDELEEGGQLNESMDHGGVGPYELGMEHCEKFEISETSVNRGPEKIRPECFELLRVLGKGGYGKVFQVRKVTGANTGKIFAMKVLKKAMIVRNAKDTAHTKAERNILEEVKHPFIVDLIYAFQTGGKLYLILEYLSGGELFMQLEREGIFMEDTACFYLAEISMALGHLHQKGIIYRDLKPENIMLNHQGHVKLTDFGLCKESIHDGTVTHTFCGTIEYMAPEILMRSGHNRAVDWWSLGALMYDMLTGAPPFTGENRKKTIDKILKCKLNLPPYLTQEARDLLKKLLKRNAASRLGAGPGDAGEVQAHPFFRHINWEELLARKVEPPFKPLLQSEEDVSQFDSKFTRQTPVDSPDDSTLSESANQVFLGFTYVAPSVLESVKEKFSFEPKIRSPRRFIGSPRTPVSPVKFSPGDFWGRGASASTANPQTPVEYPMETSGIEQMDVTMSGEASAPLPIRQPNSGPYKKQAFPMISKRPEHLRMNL

[16] = molecular target: Epidermal growth factor receptor (Homo sapiens) (UniProt P00533); test: Binding affinity to human partial length EGFR L747-T751del/Sins mutant expressed in Escherichia coli BL21 at 1 uM by Kinomescan method relative to control
[17] = molecular target: Dual serine/threonine and tyrosine protein kinase (Homo sapiens) (UniProt Q6XUX3); test: Binding affinity to wild-type human full length RIPK5 (M1 to T929 residues) expressed in HEK293 cells at 1 uM by Kinomescan method relative to control; type: cell-based
[18] = test system: Tyrosine-protein kinase ABL1 (Homo sapiens), P00519 [E255K]; test: Binding affinity to human phosphorylated ABL1 E255K mutant (S229 to K512 residues) expressed in HEK293 cells at 1 uM by Kinomescan method relative to control; type: cell-based
Tyrosine-protein kinase ABL1 (Homo sapiens), P00519 [E255K], sequence (P00519 whole entry E255K, the tested form may be a part): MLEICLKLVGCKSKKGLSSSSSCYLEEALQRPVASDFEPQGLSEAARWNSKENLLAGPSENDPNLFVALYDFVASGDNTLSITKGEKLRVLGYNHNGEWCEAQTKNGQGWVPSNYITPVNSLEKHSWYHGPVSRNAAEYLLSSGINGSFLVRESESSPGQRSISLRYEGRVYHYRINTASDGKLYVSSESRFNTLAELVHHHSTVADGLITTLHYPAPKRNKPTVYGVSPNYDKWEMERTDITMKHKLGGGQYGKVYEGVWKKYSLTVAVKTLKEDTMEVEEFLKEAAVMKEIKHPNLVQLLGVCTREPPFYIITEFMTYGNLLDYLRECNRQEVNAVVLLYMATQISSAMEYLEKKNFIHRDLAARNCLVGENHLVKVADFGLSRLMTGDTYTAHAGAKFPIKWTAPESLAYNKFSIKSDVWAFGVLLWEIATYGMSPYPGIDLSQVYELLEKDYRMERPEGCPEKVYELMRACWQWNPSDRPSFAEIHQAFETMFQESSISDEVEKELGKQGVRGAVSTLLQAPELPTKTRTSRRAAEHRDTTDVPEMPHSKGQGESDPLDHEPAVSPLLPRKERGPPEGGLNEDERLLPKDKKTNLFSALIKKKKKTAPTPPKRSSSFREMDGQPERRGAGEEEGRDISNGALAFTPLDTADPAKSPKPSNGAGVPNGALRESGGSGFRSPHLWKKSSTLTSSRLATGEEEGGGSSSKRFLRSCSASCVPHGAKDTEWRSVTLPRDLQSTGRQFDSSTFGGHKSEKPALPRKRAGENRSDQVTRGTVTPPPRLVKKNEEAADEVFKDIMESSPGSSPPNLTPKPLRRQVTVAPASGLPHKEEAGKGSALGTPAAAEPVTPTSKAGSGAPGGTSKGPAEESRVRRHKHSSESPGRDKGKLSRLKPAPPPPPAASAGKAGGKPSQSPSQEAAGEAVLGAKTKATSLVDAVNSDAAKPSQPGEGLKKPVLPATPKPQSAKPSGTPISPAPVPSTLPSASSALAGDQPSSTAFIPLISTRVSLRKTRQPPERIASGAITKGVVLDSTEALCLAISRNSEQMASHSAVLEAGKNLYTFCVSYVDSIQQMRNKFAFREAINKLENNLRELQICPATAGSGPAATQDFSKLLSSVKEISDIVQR

[19] = molecular target: Serine/threonine-protein kinase SBK1 (Homo sapiens) (UniProt Q52WX2); test: Binding affinity to wild-type human partial length SBK1 (P23 to P348 residues) expressed in HEK293 cells at 1 uM by Kinomescan method relative to control; type: cell-based
[20] = molecular target: RAC-alpha serine/threonine-protein kinase (Homo sapiens) (UniProt P31749); test: Binding affinity to wild-type human partial length AKT1 expressed in Escherichia coli BL21 at 1 uM by Kinomescan method relative to control; summary of the method: as §1
[21] = molecular target: Serine/threonine-protein kinase 32C (Homo sapiens) (UniProt Q86UX6); test: Binding affinity to wild-type human partial length YANK3 (M68 to G486 residues) expressed in Escherichia coli BL21 at 1 uM by Kinomescan method relative to control
[22] = molecular target: Aurora kinase C (Homo sapiens) (UniProt Q9UQB9); test: Binding affinity to wild-type human full length AURKC (M1 to S275 residues) expressed in Escherichia coli BL21 at 1 uM by Kinomescan method relative to control
Aurora kinase C (Homo sapiens), sequence (Q9UQB9 whole entry, the tested form may be a part): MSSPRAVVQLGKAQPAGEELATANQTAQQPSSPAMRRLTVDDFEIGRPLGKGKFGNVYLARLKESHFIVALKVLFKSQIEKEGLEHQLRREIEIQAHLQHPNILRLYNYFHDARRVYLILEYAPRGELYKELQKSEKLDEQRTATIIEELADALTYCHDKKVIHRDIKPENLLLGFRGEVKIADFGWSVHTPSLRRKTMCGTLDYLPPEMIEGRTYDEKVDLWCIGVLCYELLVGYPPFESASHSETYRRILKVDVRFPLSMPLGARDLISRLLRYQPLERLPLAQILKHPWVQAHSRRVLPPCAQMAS

[23] = molecular target: LIM domain kinase 2 (Homo sapiens) (UniProt P53671); test: Binding affinity to wild-type human full length LIMK2 (M1 to P638 residues) expressed in Escherichia coli BL21 at 1 uM by Kinomescan method relative to control; summary of the method: as §2
[24] = molecular target: Discoidin domain-containing receptor 2 (Homo sapiens) (UniProt Q16832); test: Binding affinity to wild-type human partial length DDR2 (V555 to E855 residues) expressed in HEK293 cells at 1 uM by Kinomescan method relative to control; type: cell-based
[25] = molecular target: Mitogen-activated protein kinase 9 (Homo sapiens) (UniProt P45984); test: Binding affinity to wild-type human full length JNK2 (M1 to Q382 residues) expressed in HEK293 cells at 1 uM by Kinomescan method relative to control; type: cell-based; summary of the method: as §2
Mitogen-activated protein kinase 9 (Homo sapiens), sequence (P45984 whole entry, looked up, the tested form may be a part): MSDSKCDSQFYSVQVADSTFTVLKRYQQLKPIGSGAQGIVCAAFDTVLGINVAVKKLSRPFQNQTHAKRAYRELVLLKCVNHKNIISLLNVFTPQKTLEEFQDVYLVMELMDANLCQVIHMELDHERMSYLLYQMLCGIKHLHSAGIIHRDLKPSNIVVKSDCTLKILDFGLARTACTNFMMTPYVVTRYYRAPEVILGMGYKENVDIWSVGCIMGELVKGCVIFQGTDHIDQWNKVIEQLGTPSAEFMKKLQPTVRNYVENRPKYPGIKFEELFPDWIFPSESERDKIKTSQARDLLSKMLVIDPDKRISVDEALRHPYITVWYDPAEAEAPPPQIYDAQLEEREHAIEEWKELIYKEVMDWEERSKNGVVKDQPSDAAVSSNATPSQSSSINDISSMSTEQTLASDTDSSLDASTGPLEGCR

[26] = molecular target: Serine/threonine-protein kinase 4 (Homo sapiens) (UniProt Q13043); test: Binding affinity to wild-type human full length MST1 (M1 to F487 residues) expressed in Escherichia coli BL21 at 1 uM by Kinomescan method relative to control; summary of the method: as §2

SMILES | Activity [1] [%] | Activity [2] [%] | Activity [3] [%] | Activity [4] [%] | Activity [5] [%] | Activity [6] [%] | Activity [7] [%] | Activity [8] [%] | Activity [9] [%] | Activity [10] [%] | Activity [11] [%] | Activity [12] [%] | Activity [13] [%] | Activity [14] [%] | Activity [15] [%] | Activity [16] [%] | Activity [17] [%] | Activity [18] [%] | Activity [19] [%] | Activity [20] [%] | further results
CCC(=O)Nc1ccc(C(=O)Nc2ccc(Nc3ncc4c(n3)N(C)c3ccc(C)cc3C(=O)N4C)cc2)cc1 | 95 | 67 | 88 | 70 | 100 | 86 | 98 | 75 | 65 | 54 | 100 | 86 | 70 | 91 | 100 | 89 | 68 | 60 | 93 | 99 | Activity [21]: 100%; Activity [22]: 1.3%; Activity [23]: 89%; Activity [24]: 89%; Activity [25]: 91%; Activity [26]: 83%
C=CC(=O)Nc1ccc(C(=O)Nc2ccc(Nc3ncc4c(n3)N(C)c3ccc(C)cc3C(=O)N4C)cc2)cc1 | 100 | 87 | 99 | 68 | 75 | 97 | 97 | 85 | 98 | 88 | 100 | 94 | 93 | 87 | 91 | 81 | 96 | 77 | 100 | 100 | Activity [21]: 100%; Activity [22]: 49%; Activity [23]: 100%; Activity [24]: 96%; Activity [25]: 92%; Activity [26]: 45%
